Published values pooled from the literature.
Each line is one published result; the experiments were not run side by side.
Target: cGMP-dependent protein kinase 2 (PRKG2, Homo sapiens, UniProt Q13237)

CCCS(=O)(=O)Nc1ccc(F)c(C(=O)c2c[nH]c3ncc(-c4ccc(Cl)cc4)cc23)c1F — inhibition (enzyme activity; inhibitor; 1 µM): < 10%
Cc1sc(C(=O)NC2COC2)cc1-n1cc(NC(=O)Nc2c(F)cccc2Cl)cn1 — remaining activity (enzyme activity; inhibitor; 10 µM): 100%
CC1=C(C#N)[C@@H](c2ccc3[nH]nc(C)c3c2)C(C#N)=C(c2ccc(Cl)cc2)N1 — remaining binding (cell-free assay; competition with immobilised ligand; 1 µM): 100%
CC(C)(C)c1nc(-c2cccc(NS(=O)(=O)c3c(F)cccc3F)c2F)c(-c2ccnc(N)n2)s1 — remaining activity (enzyme activity; inhibitor; radiometric; 1 µM): 102%
C=CC(=O)Nc1cc(Nc2nccc(Nc3cc(Cl)c(F)cc3C(C)(C)O)n2)c(OC)cc1N1CC[C@@H](N(C)C)C1 — inhibition (enzyme activity; inhibitor; 1 µM): -8%
CN1CC(Oc2cnc(C#N)cc2-c2ccn3nc(NC(=O)C4CC4)cc3c2)C1 — inhibition (enzyme activity; inhibitor; 1 µM): 1%
COc1cccc(CNC(=O)c2nc3scc(COCc4ccc(C(=O)O)cc4)c3c(=O)[nH]2)c1 — remaining binding (cell-free assay; competition with immobilised ligand; 1 µM): 100%
Cn1cnc(Br)c1C1=CN(c2ncnc3[nH]cnc23)CCS1 — inhibition (enzyme activity; inhibitor; radiometric; 2 µM): 91.7%
Cc1ccc(C(=O)Nc2ccc(CN3CCN(C)CC3)c(C(F)(F)F)c2)cc1C#Cc1cnc2cccnn12 — remaining activity (enzyme activity; inhibitor; 23.5 nM): 82%
N#CC1(c2ccccn2)CCN(Cc2cc(C(=O)N3CCCC3)c(=O)n3ccccc23)CC1 — remaining binding (cell-free assay; competition with immobilised ligand; 1 µM): 100%
CC(C)(O)[C@H]1CC[C@H](Nc2ccc3ncc(-c4cccc(C(F)(F)F)c4)n3n2)CC1 — remaining activity (enzyme activity; inhibitor; 1 µM): 93.7%
Cc1cc(-n2nc(Cc3cc(F)cc(C(F)(F)F)c3)nc2C)ccc1C(N)=O — remaining binding (cell-free assay; competition with immobilised ligand; 1 µM): 86%
Cc1ccc(NC(=O)c2ccc(CN3CCN(C)CC3)cc2)cc1Nc1nc(-c2cccnc2)cs1 — remaining signal (cell-free assay; 0.5 µM): 95.4%
COc1cc2ncnc(Nc3ccc(Oc4ccccc4)c(C)c3C)c2cc1OC — inhibition (enzyme activity; inhibitor; 1 µM): 2%
CN(C)C1CCN(CC#Cc2nn(C3CCCC3)c3nc(NCc4ccccc4)ncc23)C1 (stereo not shown) — inhibition (enzyme activity; inhibitor; FRET; 10 µM): 5%
Nc1nc(Nc2ccc(S(N)(=O)=O)cc2)nn1C(=O)c1c(F)cccc1F — remaining signal (cell-free assay; 0.5 µM): 92.2%
CN(C)c1ncnc(-c2ccc3nc(Nc4cc(CN5CCN(C(=O)CC(F)(F)F)CC5)ccn4)[nH]c3c2)c1Cl — remaining binding (cell-free assay; competition with immobilised ligand; 1 µM): 40%
C[C@H]1CCN(c2nccc(-c3cnn4ncccc34)n2)C1 — remaining binding (binding; 1 µM): 80%
O=C1Nc2ccc(Cl)cc2C1=Cc1cc(Cl)c(O)c(Cl)c1 — remaining signal (cell-free assay; 0.5 µM): 97%
